A word on the IC50: it is the concentration that inhibits the measured activity by half.

Two molecules from publication PMC9590589 (RSC Advances, 2022) can be followed below.

The structures appear in SMILES notation. Bounds are passed on as bounds.

Common to all, as to type: cell-based
For data set [1], the system named is MDA-MB231 (breast) cells. Nature of the data set: MTT cytotoxicity assay, MDA-MB231. As to conditions: Homo sapiens, MDA-MB-231, 24 h, read-out: Cytotoxic activity, IC50, MDA-MB231. In a few lines:
(§1)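 Cells grown in DMEM/F12 with 10% FBS, penicillin (100 U mL−1) and streptomycin (100 μg mL−1) at 37 °C, 5% CO2, and passaged twice weekly by trypsinization. Seeded at 5 × 10^3 cells per well for 24 h, then exposed to a range of test compound concentrations for 24 h. MTT (5 mg mL−1 stock) added for 2 h, supernatant removed, formazan dissolved in DMSO, absorbance read at 540 nm, and IC50 calculated. Controls: doxorubicin (positive) and 0.75% DMSO (negative).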
For orientation: Tetrazolium dyes change colour on reduction, which living cells bring about.

Data set [2] can be described thus: MTT cytotoxicity assay, NHDF. The following applies: human, normal human dermal fibroblasts (NHDF). The procedure, abridged:
as §1

In data set [3] the test system is KKU-100 (cholangiocarcinoma) cells. Nature of the data set: MTT cytotoxicity assay, KKU-100. As to conditions: Homo sapiens, KKU100, 24 h, read-out: Cytotoxic activity, IC50, KKU-100. The procedure, abridged:
as §1

The subject of data set [4] is MDA-MB231, Huh-7, KKU-100 and normal human dermal fibroblast (NHDF) cell lines. Nature of the data set: MTT cytotoxicity assay, all cell lines. As to conditions: 24 h, read-out: IC50 values against all the cell lines. The procedure, abridged: as §1
For data set [5], the system named is Huh-7 (hepatocellular carcinoma) cells. Nature of the data set: MTT cytotoxicity assay, Huh-7. The following applies: Homo sapiens, Huh-7, 24 h, read-out: Cytotoxic activity, IC50, Huh-7. In a few lines:
as §1

Regarding `CC(C)=CCOc1ccc(-c2coc3cc(OCC=C(C)C)cc(O)c3c2=O)cc1` [Compound 9, 7,4′-di-O-prenylgenistein], the IC50 is greater than 100 µM in data set [1], greater than 100000 nM in data set [3], greater than 100 µM in data set [4] and greater than 100 µM in data set [5]. Further, the IC50 at 24 h in data set [2] was greater than 100 µM.

As to `COc1cccc2c1C(=O)c1c(O)c3c(c(O)c1C2=O)C[C@@](O)(C(=O)CO)C[C@@H]3O[C@H]1C[C@H](N)[C@H](O)[C@H](C)O1` [Doxorubicin, reference compound], half-maximal inhibition in data set [2] (IC50 at 24 h) required 5 µM. In addition, the IC50 in data set [3] is 1900 nM.
